Laboratory results published in ChEMBL document CHEMBL2062429, “Structure-based design, synthesis, and biological evaluation of dihydroquinazoline-derived potent β-secretase inhibitors” (Bioorg Med Chem Lett, 2012).

How the values were obtained:
Beta-secretase 1 = Beta-secretase 1 (Homo sapiens, UniProt P56817); assay: Inhibition of recombinant beta-secretase 1
[1] = Inhibition of beta-secretase in neuroblastoma cells assessed as inhibition of amyloid beta production; format: cell-based; details: Homo sapiens
In short: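 Cell-based assay in neuroblastoma cells. IC50 is reported as an average value.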

Beta-secretase 1, sequence (P56817 whole entry): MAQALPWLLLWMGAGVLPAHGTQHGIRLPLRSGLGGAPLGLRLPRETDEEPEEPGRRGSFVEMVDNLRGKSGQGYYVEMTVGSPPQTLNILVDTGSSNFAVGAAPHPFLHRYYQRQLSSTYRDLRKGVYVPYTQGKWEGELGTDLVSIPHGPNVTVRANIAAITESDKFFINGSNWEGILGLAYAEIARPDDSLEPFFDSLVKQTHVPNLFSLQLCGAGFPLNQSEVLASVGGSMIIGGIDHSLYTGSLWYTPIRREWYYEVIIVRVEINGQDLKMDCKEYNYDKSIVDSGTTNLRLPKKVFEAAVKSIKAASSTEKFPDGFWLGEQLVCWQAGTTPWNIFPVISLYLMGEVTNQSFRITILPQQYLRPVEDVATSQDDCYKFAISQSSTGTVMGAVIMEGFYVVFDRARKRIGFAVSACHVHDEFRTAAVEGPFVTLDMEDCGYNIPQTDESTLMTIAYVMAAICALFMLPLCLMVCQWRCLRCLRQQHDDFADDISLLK

| Compound | Ki (Beta-secretase 1) [nM] | IC50 [1] [nM] |
| --- | --- | --- |
| Cc1nc(CCN(C(=O)CC[C@@H](C2CCCCC2)N2Cc3cc(Oc4ccccc4)ccc3N=C2N)C2CCCCC2)cs1 | 106 |  |
| NC1=Nc2ccc(Oc3ccccc3)cc2CN1[C@@H](COC(=O)NC1CCCCC1)C1CCCCC1 | 60 |  |
| Cc1nc(CN(C(=O)CC[C@@H](C2CCCCC2)N2Cc3cc(Oc4ccccc4)ccc3N=C2N)C2CCCCC2)cs1 | 79 | 390 |
| Cc1nc(C(C)N(C(=O)CC[C@@H](C2CCCCC2)N2Cc3cc(Oc4ccccc4)ccc3N=C2N)C2CCCCC2)cs1 (stereo partly drawn) | 104 |  |
| CC(C)c1nc(CN(C(=O)CC[C@@H](C2CCCCC2)N2Cc3cc(Oc4ccccc4)ccc3N=C2N)C2CCCCC2)cs1 | 144 |  |
| COCc1nc(CN(C(=O)CC[C@@H](C2CCCCC2)N2Cc3cc(Oc4ccccc4)ccc3N=C2N)C2CCCCC2)cs1 | 13 | 21 |
| Cn1cc(CN(C(=O)CC[C@@H](C2CCCCC2)N2Cc3cc(Oc4ccccc4)ccc3N=C2N)C2CCCCC2)cn1 | 11 | 23 |
| NC1=Nc2ccc(Oc3ccccc3)cc2CN1[C@@H](CCC(=O)N(Cc1cn[nH]c1)C1CCCCC1)C1CCCCC1 | 23 |  |
| Cc1[nH]ncc1CN(C(=O)CC[C@@H](C1CCCCC1)N1Cc2cc(Oc3ccccc3)ccc2N=C1N)C1CCCCC1 | 39 | 51 |

Other lines, results leading:

| Ki (Beta-secretase 1) [nM] | IC50 [1] [nM] | Compound |
| --- | --- | --- |
| 164 | 482 | CN(C(=O)CC[C@@H](c1ccccc1)N1Cc2cc(Oc3ccccc3)ccc2N=C1N)C1CCCCC1 |
| 783 | 3400 | CN(C(=O)OC[C@@H](c1ccccc1)N1Cc2cc(Oc3ccccc3)ccc2N=C1N)C1CCCCC1 |
| 37.5 |  | CN(C(=O)OC[C@@H](C1CCCCC1)N1Cc2cc(Oc3ccccc3)ccc2N=C1N)C1CCCCC1 |
| 122 |  | CN(C(=O)CC[C@@H]([C@H]1CCCOC1)N1Cc2cc(Oc3ccccc3)ccc2N=C1N)C1CCCCC1 |
| 1460 |  | Cc1nc(CN(C(=O)OC[C@@H](C2CCCCC2)N2Cc3cc(Oc4ccccc4)ccc3N=C2N)C2CCCCC2)cs1 |
|  | 71 | CN(C(=O)CC[C@@H](C1CCCCC1)N1Cc2cc(Oc3ccccc3)ccc2N=C1N)C1CCCCC1 |
| 104 | 1100 | CN(C(=O)OC[C@@H](C1CCCOC1)N1Cc2cc(Oc3ccccc3)ccc2N=C1N)C1CCCCC1 (mixture of isomers) |
